An excerpt weighted towards active compounds, which were near 3.7% of everything screened.
MDM2 E3 inh – inhibitors of human Mdm2 E3 ubiquitin ligase | 0.11% of 210,000 active | signal enhancement, % at 5 µM | cell-based MDM2 ubiquitination luciferase reporter, 2 h; 0 = plate control, 100 = twice control, blank-subtracted;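 active means signal enhancement of 30% or more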;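 further: luminescence tracks abundance of the self-degrading MDM2-luciferase fusion protein; higher signal means inhibition of MDM2 E3 ligase activity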
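Assay system: mammalian cells stably expressing self-ubiquitinating, self-degrading MDM2 E3–luciferase fusion. Quantity: 2000 cells in each well. Medium: DMEM culture medium. Compound dosing: single-point 5 µM. Timing: cell settling 4 h, compound treatment 2 h, both 37 °C. Technique: luciferase luminescence. Read-out basis: percent signal gain over controls, blank-subtracted. Benchmarks: plate controls and plate blanks.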
Arbovirus inh – antivirals against arbovirus infection | 0.37% of 200,000 active | arbovirus infection cell-based antiviral screen | inhibition, % at 10 µM; in the data active means inhibition above about 30%
m-calpain inh – blocks pig calpain II enzyme activity; purified calpain II, fluorogenic peptide substrate, 30 min; inhibition, % at 16 µM; 0.37% of 220,000 active;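 active means inhibition above about 50%, limit read from the data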
PKD1 inh – PKD1 (human) kinase inhibition. Q15139. AID 797. 0.056% of 200,000 active. PKD1 kinase fluorescence polarization assay. inhibition, % (no concentration beside the values); in the data active means inhibition above about 50%
ROMK mod – human ROMK K+ channel modulation, primary screen; Tet-inducible ROMK, thallium flux fluorescence; actives lie on both sides; B-score at 10 µM; 2% of 130,000 active;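 active means signal ratio slope over the read window, or its plate-corrected B-score, at least 3 SD from the plate mean, either direction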;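 further: B-score of the F/F0 ratio slope over 7 to 12 s after thallium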
Cl transport mod – KCC2 (human) Cl- transport modulation. AID 1456. 2.2% of 190,000 active. Q9H2X9. KCC2 cells, thallium flux FluoZin-2 fluorescence. B-score of Tl+ flux slope (higher = more flux/activation; lower = inhibition) at 10 µM;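 active means thallium flux slope and its plate-corrected score both differing from the plate sample mean at a set confidence after two filtering rounds, in either direction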;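 further: slope of fluorescence scaled to starting intensity during 10 to 20 s after thallium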
Target sequence (Q9H2X9 whole entry, looked up): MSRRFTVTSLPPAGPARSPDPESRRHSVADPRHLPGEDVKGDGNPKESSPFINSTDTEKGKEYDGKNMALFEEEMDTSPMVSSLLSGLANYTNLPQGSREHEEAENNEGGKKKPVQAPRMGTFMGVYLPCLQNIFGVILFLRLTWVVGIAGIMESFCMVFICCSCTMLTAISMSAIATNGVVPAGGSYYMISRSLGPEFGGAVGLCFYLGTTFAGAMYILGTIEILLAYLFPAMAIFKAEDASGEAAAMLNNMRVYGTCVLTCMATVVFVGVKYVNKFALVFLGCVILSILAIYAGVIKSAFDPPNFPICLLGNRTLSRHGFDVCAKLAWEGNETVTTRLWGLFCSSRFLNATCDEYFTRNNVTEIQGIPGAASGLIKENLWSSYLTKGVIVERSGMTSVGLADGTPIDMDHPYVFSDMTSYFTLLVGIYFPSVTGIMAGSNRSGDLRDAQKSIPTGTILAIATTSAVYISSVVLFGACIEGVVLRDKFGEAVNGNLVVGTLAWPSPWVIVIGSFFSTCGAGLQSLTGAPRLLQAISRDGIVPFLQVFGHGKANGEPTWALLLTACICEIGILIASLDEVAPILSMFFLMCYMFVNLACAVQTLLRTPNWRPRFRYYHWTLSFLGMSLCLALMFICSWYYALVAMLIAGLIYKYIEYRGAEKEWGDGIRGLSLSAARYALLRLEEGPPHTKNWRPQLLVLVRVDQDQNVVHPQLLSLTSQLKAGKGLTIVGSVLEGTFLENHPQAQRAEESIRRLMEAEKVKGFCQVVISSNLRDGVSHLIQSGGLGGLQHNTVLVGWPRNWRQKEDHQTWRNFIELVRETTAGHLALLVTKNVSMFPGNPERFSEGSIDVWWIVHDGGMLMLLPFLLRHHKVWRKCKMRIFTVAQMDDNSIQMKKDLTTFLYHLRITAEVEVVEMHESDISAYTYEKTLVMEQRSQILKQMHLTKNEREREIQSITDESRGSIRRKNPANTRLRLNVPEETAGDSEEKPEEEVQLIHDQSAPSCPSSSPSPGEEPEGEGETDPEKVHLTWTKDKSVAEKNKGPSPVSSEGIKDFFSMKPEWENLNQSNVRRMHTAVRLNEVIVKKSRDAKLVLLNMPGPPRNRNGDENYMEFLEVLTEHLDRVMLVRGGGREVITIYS
KCC2 sec1 – KCC2 (human) modulation, secondary assay; 15% of 3,700 active; normalised thallium flux (F/F0 slope) at 10 µM; shares compounds with Cl transport mod; HEK293-KCC2, thallium flux, FluoZin2 fluorescence; hits give high values;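 active means thallium flux slope above the same plate's solvent-only control mean plus 3 SD; inconclusive means the two replicate wells disagree; inactive means no significant difference from solvent-only control wells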
KCC2 bumet counter – bumetanide-insensitive thallium flux in KCC2 cells with ouabain, counter-screen | shares compounds with Cl transport mod | HEK293-KCC2 + bumetanide/ouabain, thallium flux FluoZin2; hits give high values | normalized thallium flux at 10 µM | 49% of 3,700 active;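 active means thallium entry rate above the same plate's blocked-transporter control wells by more than 3 SD; inconclusive means the two repeat wells disagree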;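 further: raw slope of fluorescence over initial fluorescence between 10 and 20 s after thallium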
KCC2 secondary2 – KCC2 (human) modulation, second secondary assay; shares compounds with Cl transport mod; HEK293-KCC2, thallium flux FluoZin2 fluorescence; actives lie on both sides; F/F0 rise rate, 10–20 s post-thallium; normalized thallium flux at 10 µM; 23% of 3,700 active; AID 1715;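 active means thallium flux slope more than 3 SD above or below the plate's solvent-only control mean, mostly below; inconclusive means the two repeat wells disagreed; inactive means no significant shift from solvent-only controls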;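 further: raw slope with 0.1% DMSO as baseline and bumetanide as block control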
HEK293 Tl flux – acts in parental HEK cells, KCC2 counter-screen | AID 1716 | thallium flux rate (normalised fluorescence) at 10 µM | shares compounds with Cl transport mod | HEK293 parental cells, thallium flux FluoZin2, ouabain; baseline-ratio fluorescence slope, 10–20 s after thallium | 46% of 3,700 active;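 active means thallium flux rate significantly above the same plate's solvent-only control wells, beyond their mean plus 3 SD; inconclusive means the two replicate wells gave conflicting results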
KCC2 ouabain – confirmation of human KCC2 modulators with ouabain; shares compounds with Cl transport mod; HEK293-KCC2, thallium flux FluoZin2 fluorescence; bidirectional: low = inhibitor, high = activator; raw Tl+ flux slope (below DMSO = inhibition, above = activation) at 10 µM; 48% of 3,700 active;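 active means thallium flux slope beyond 3 SD from same-plate DMSO control mean in most replicates, usually higher, sometimes lower; inconclusive means repeat tests gave conflicting results; inactive means no significant difference from controls in most replicates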;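 further: slope of initial-normalized fluorescence between seconds 10 and 20 after thallium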
HEK counter2 – parental HEK flux effect, counter-screen 2; shares compounds with Cl transport mod; HEK293 parental, thallium flux FluoZin-2 fluorescence slope; thallium flux slope at 10 µM; 33% of 3,700 active; AID 1718;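 active means thallium flux slope above the same plate's solvent-control mean plus 3 SD in both duplicate wells; inconclusive means duplicate wells that disagreed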;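 further: run without ouabain in cells lacking the KCC2 cotransporter; slope of fluorescence scaled to its starting value between 10 and 20 s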
* = called active by the depositor; i = inactive; ? = inconclusive; · = not tested or not shown.

SMILES	MDM2 E3 inh	Arbovirus inh	m-calpain inh	PKD1 inh	ROMK mod	Cl transport mod	KCC2 sec1	KCC2 bumet counter	KCC2 secondary2	HEK293 Tl flux	KCC2 ouabain	HEK counter2
CCc1nnc(NC(=O)C2(C)COC(c3ccc(OC)cc3)OC2)s1 (stereo unspecified)	7	-4	22	-1	·	-0.08	·	·	·	·	·	·
Cc1ccc(S(=O)(=O)N/N=C/c2cccc3nccnc23)cc1	-29	·	15	·	·	·	·	·	·	·	·	·
O=C(CC(C(=O)N1CCc2ccccc21)n1ccnc1)N1CCc2ccccc2C1 (stereo unspecified)	13	7	1	14	·	-6.2*	?	0.0049	0.024*	0.0069	?	0.01
Cc1ccc(-n2c(C)n[nH]c2=S)cc1C	-8	-2	-13	1	·	-0.64	·	·	·	·	·	·
Cc1cc(-c2nnc(CCC(=O)N3CCN(Cc4cccc(F)c4)CC3)o2)c(C)o1	-4	4	-49	-5	-0.44	0.38	·	·	·	·	·	·
O=C(CSc1cccc2cccnc12)N1CCCC1	9	-37	-334	0	·	22*	0.0056	0.033*	0.029	0.026*	0.037*	0.016*
OCCC1CN(Cc2ccc(Oc3ncccn3)cc2)CCN1C1CCCC1 (stereo unspecified)	-3	1	-14	-10	0.015	-0.26	·	·	·	·	·	·
CN1C(=O)/C(=C/c2cc3c(cc2Br)OCO3)NC1=S	-8	-8	-1	-9	1.4	7.1*	?	0.023*	0.033	0.013*	0.031*	0.011
CCN(CC)C(=O)Cn1c(=O)oc2ccccc21	-8	·	-20	·	-0.42	-0.081	·	·	·	·	·	·
CC(=O)CSc1ncnc2sc3c(c12)CCC3	0	12	-7	-5	-1.3	7.1*	0.019	0.024*	0.033	0.014*	0.022*	0.017*
CCCc1noc2c1C(c1cc(Br)ccc1F)C(C#N)=C(N)N2 (stereo unspecified)	-8	-9	28	-3	0.0024	0.042	·	·	·	·	·	·
CCc1nc(SCC(=O)NCCc2ccc(OC)c(OC)c2)c2c(=O)n(C)c(=O)n(C)c2n1	-14	3	-18	-9	·	0.019	·	·	·	·	·	·
O=C(CSc1ncccn1)N/N=C/c1cccs1	-9	3	-30	2	-0.28	4.5*	0.0077	0.0062	0.029	0.007	0.02	0.0092
CNc1ncnc2sc(-c3ccccc3)cc12	-22	-8	-51	2	-1	-0.98	·	·	·	·	·	·
O=C(c1ccco1)N1c2ccccc2Sc2ccccc21	-5	-14	25	-8	·	-1.6	·	·	·	·	·	·
Cc1ccc(NC(=O)NC(=O)N(C(C)C)S(=O)(=O)c2ccc(C)cc2)cc1	-10	16	6	-6	-0.42	-0.16	·	·	·	·	·	·
CCCCC(c1nnnn1CCOC)N1CCN(c2cccc(OC)c2)CC1 (stereo unspecified)	-7	0	-9	13	·	-1	·	·	·	·	·	·
NC(=O)c1cnn2c(C(F)(F)F)cc(-c3ccc(F)cc3)nc12	20	15	-155	-11	-1.1	·	·	·	·	·	·	·
N#C/C(=C(/O)c1ccco1)c1nc2ccccc2s1	-3	-11	28	3	·	-1.3	·	·	·	·	·	·
COc1cccc(/C=N/n2c(SC)nnc2-c2ccccc2)c1OC	-12	-12	-323	0	·	·	·	·	·	·	·	·
COc1cccc(CN(C)C(=O)c2cc(COc3ccc4ncccc4c3)on2)c1	-15	9	24	5	-1.3	·	0.0071	0.0036	0.025*	?	0.014*	0.0099
COc1ccc(/C=C/C(=O)O)cc1S(=O)(=O)N1CCC(C)CC1	-11	·	-16	·	·	0.051	·	·	·	·	·	·
O=C(/C=C/c1ccc(F)cc1)Nc1ccc2[nH]c(=O)[nH]c2c1	-2	·	-26	·	·	-0.58	·	·	·	·	·	·
COc1ccc(N2C(=O)[C@@H]3[C@H](C2=O)[C@H](C(C)=O)N2c4ccccc4C=C[C@@H]32)cc1	-80	·	-62	·	·	-1	·	·	·	·	·	·
COc1ccc(/C=N/NC(=S)Nc2ccccc2)cc1	-97	-1	-2	6	-0.51	9.1*	0.0094	0.031*	0.032	0.01*	?	0.0095
SMILES	MDM2 E3 inh	Arbovirus inh	m-calpain inh	PKD1 inh	ROMK mod	Cl transport mod	KCC2 sec1	KCC2 bumet counter	KCC2 secondary2	HEK293 Tl flux	KCC2 ouabain	HEK counter2
C1=C(c2ccc(-c3ccccc3)cc2)Nc2ncnn2C1c1ccco1 (stereo unspecified)	-10	5	-315	0	·	-1.8	·	·	·	·	·	·
N#Cc1cc([N+](=O)[O-])ccc1NC(=O)COC(=O)CC1CCCC1	·	·	-18	·	·	-0.39	·	·	·	·	·	·
Cc1cc(C(=O)NNC(=O)c2cccc(Cl)c2)no1	-8	·	13	·	·	7.4*	0.0068	0.014*	0.032	0.014*	?	0.018*
O=C(COC(=O)CCC(=O)c1cccs1)NC(=O)c1ccc(OC(F)F)cc1	-9	8	13	-7	-1	-0.66	·	·	·	·	·	·
Cc1ccc(CNC(=O)Cc2ccc(-n3cccc3)cc2)cc1	-10	-11	-20	-5	2.5	0.81	·	·	·	·	·	·
CCCCC(=O)NNC(=S)NC(=O)c1ccc(C)cc1	-30	-34	6	-4	1.8	39*	0.025*	0.064*	0.053*	0.052*	0.052*	0.056*
Cc1cc(Cl)ccc1Oc1ccc(C(N)=O)cc1[N+](=O)[O-]	-4	-14	15	-9	-0.94	0.0011	·	·	·	·	·	·
CCOC(=O)c1cc([N+](=O)[O-])c([N+](=O)[O-])cc1NC(C)=O	-6	-34	-4	1	-1.6	-2.7	·	·	·	·	·	·
CCCCOc1[nH]c2nc(-c3ccco3)n(Cc3ccco3)c(=N)c2c1C#N	-5	-10	-61	-12	·	-0.2	·	·	·	·	·	·
C(#Cc1ccccc1)C[N+]1(CC#Cc2ccccc2)CCCCC1	-19	2	-30	0	-0.76	1	·	·	·	·	·	·
Cc1ccc(C)c(NC(=S)N/N=C2\CCc3ccccc32)c1	-4	·	-15	·	0.022	24*	0.014*	0.075*	0.034	0.071*	0.043*	0.018*
CCCn1nc([N+](=O)[O-])c(C(C#N)c2nc3ccccc3o2)c(Cl)c1=O (stereo unspecified)	-18	26	-2	-2	·	-6.6*	0.0072	?	0.022*	0.0058*	0.012*	0.0089

Compound activity deposited in PubChem BioAssay by several laboratories.
